Non-standard residues stand in square brackets, D forms with d. Residues, ends and D or L forms follow the SMILES beside them.
Tested on: U2OS
Assay: Multiplex assay against U2OS
Assay type: toxicity, cell-based
Conditions: human
Method in brief: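 Tubulin, mitochondrial-mass and membrane-permeability phenotypes are per cents of healthy-nucleus cells. Cells were gated by CellPathfinder machine learning into Hoechst high-intensity objects or normal cells, normal cells into healthy, pyknosed or fragmented nuclei, and pyknosed cells into mitotic or apoptotic. Before that, live cells stained at seeding with Hoechst33342, BioTracker Green Microtubule Cytoskeleton Dye, MitoTracker Red and Annexin V Alexa Fluor 680 were imaged on a CQ1 microscope at 37°C and 5% CO2 after compound addition.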

[1] = 12 h, 1 µM, compound concentration 1 uM, replicate 1
[2] = 12 h, 1 µM, compound concentration 1 uM, replicate 2
[3] = 12 h, 10 µM, compound concentration 10 uM, replicate 1
[4] = 12 h, 10 µM, compound concentration 10 uM, replicate 2
[5] = 24 h, 1 µM, compound concentration 1 uM, replicate 1
[6] = 24 h, 1 µM, compound concentration 1 uM, replicate 2
[7] = 24 h, 10 µM, compound concentration 10 uM, replicate 1
[8] = 24 h, 10 µM, compound concentration 10 uM, replicate 2
[9] = 48 h, 1 µM, compound concentration 1 uM, replicate 1
[10] = 48 h, 1 µM, compound concentration 1 uM, replicate 2
[11] = 48 h, 10 µM, compound concentration 10 uM, replicate 1
[12] = 48 h, 10 µM, compound concentration 10 uM, replicate 2

SMILES: CCC(=O)OCC(=O)[C@@]1(OC(=O)CC)[C@@H](C)C[C@H]2[C@@H]3CCC4=CC(=O)C=C[C@]4(C)[C@@]3(Cl)[C@@H](O)C[C@@]21C [BECLOMETHASONE DIPROPIONATE]
- Population Apoptotic (%) [1]: 84%
- Population Fragmented Nuclei (%) [1]: 23%
- Population Healthy Nuclei (%) [1]: 64%
- Population Hoechst High Intensity Objects (%) [1]: 1%
- Population Membrane Permeable-Phenotype (%) [1]: 11%
- Population Mitochondria Different-Phenotype (%) [1]: 4%
- Population Mitotic Cells (%) [1]: 15%
- Population Normal (%) [1]: 98%
- Population Pyknosed Nuclei (%) [1]: 12%
- Population Tubulin-Different-Phenotype (%) [1]: 6%
- Total Cell Count [1]: 160
- Population Apoptotic (%) [2]: 71%
- Population Fragmented Nuclei (%) [2]: 18%
- Population Healthy Nuclei (%) [2]: 75%
- Population Hoechst High Intensity Objects (%) [2]: 0%
- Population Membrane Permeable-Phenotype (%) [2]: 13%
- Population Mitochondria Different-Phenotype (%) [2]: 8%
- Population Mitotic Cells (%) [2]: 28%
- Population Normal (%) [2]: 99%
- Population Pyknosed Nuclei (%) [2]: 6%
- Population Tubulin-Different-Phenotype (%) [2]: 4%
- Total Cell Count [2]: 111
- Population Apoptotic (%) [3]: 65%
- Population Fragmented Nuclei (%) [3]: 42%
- Population Healthy Nuclei (%) [3]: 40%
- Population Hoechst High Intensity Objects (%) [3]: 4%
- Population Membrane Permeable-Phenotype (%) [3]: 67%
- Population Mitochondria Different-Phenotype (%) [3]: 73%
- Population Mitotic Cells (%) [3]: 34%
- Population Normal (%) [3]: 95%
- Population Pyknosed Nuclei (%) [3]: 17%
- Population Tubulin-Different-Phenotype (%) [3]: 80%
- Total Cell Count [3]: 176
- Population Apoptotic (%) [4]: 68%
- Population Fragmented Nuclei (%) [4]: 12%
- Population Healthy Nuclei (%) [4]: 69%
- Population Membrane Permeable-Phenotype (%) [4]: 48%
- Population Mitochondria Different-Phenotype (%) [4]: 97%
- Population Mitotic Cells (%) [4]: 31%
- Population Pyknosed Nuclei (%) [4]: 18%
- Population Tubulin-Different-Phenotype (%) [4]: 97%
- Total Cell Count [4]: 109
- Population Apoptotic (%) [5]: 78%
- Population Fragmented Nuclei (%) [5]: 21%
- Population Healthy Nuclei (%) [5]: 67%
- Population Hoechst High Intensity Objects (%) [5]: 2%
- Population Membrane Permeable-Phenotype (%) [5]: 2%
- Population Mitochondria Different-Phenotype (%) [5]: 4%
- Population Mitotic Cells (%) [5]: 21%
- Population Normal (%) [5]: 97%
- Population Pyknosed Nuclei (%) [5]: 10%
- Population Tubulin-Different-Phenotype (%) [5]: 1%
- Total Cell Count [5]: 217
- Population Apoptotic (%) [6]: 87%
- Population Fragmented Nuclei (%) [6]: 15%
- Population Healthy Nuclei (%) [6]: 71%
- Population Hoechst High Intensity Objects (%) [6]: 0%
- Population Membrane Permeable-Phenotype (%) [6]: 6%
- Population Mitochondria Different-Phenotype (%) [6]: 5%
- Population Mitotic Cells (%) [6]: 12%
- Population Normal (%) [6]: 99%
- Population Pyknosed Nuclei (%) [6]: 13%
- Population Tubulin-Different-Phenotype (%) [6]: 3%
- Total Cell Count [6]: 123
- Population Apoptotic (%) [7]: 74%
- Population Fragmented Nuclei (%) [7]: 35%
- Population Healthy Nuclei (%) [7]: 45%
- Population Hoechst High Intensity Objects (%) [7]: 3%
- Population Membrane Permeable-Phenotype (%) [7]: 40%
- Population Mitochondria Different-Phenotype (%) [7]: 72%
- Population Mitotic Cells (%) [7]: 25%
- Population Normal (%) [7]: 96%
- Population Pyknosed Nuclei (%) [7]: 18%
- Population Tubulin-Different-Phenotype (%) [7]: 66%
- Total Cell Count [7]: 174
- Population Apoptotic (%) [8]: 64%
- Population Fragmented Nuclei (%) [8]: 12%
- Population Healthy Nuclei (%) [8]: 69%
- Population Hoechst High Intensity Objects (%) [8]: 9%
- Population Membrane Permeable-Phenotype (%) [8]: 43%
- Population Mitochondria Different-Phenotype (%) [8]: 86%
- Population Mitotic Cells (%) [8]: 35%
- Population Normal (%) [8]: 90%
- Population Pyknosed Nuclei (%) [8]: 17%
- Population Tubulin-Different-Phenotype (%) [8]: 76%
- Total Cell Count [8]: 106
- Population Apoptotic (%) [9]: 91%
- Population Fragmented Nuclei (%) [9]: 22%
- Population Healthy Nuclei (%) [9]: 68%
- Population Hoechst High Intensity Objects (%) [9]: 2%
- Population Membrane Permeable-Phenotype (%) [9]: 5%
- Population Mitochondria Different-Phenotype (%) [9]: 2%
- Population Mitotic Cells (%) [9]: 8%
- Population Normal (%) [9]: 97%
- Population Pyknosed Nuclei (%) [9]: 9%
- Population Tubulin-Different-Phenotype (%) [9]: 2%
- Total Cell Count [9]: 268
- Population Apoptotic (%) [10]: 85%
- Population Fragmented Nuclei (%) [10]: 10%
- Population Healthy Nuclei (%) [10]: 75%
- Population Membrane Permeable-Phenotype (%) [10]: 8%
- Population Mitochondria Different-Phenotype (%) [10]: 5%
- Population Mitotic Cells (%) [10]: 14%
- Population Pyknosed Nuclei (%) [10]: 14%
- Population Tubulin-Different-Phenotype (%) [10]: 3%
- Total Cell Count [10]: 152
- Population Apoptotic (%) [11]: 80%
- Population Fragmented Nuclei (%) [11]: 36%
- Population Healthy Nuclei (%) [11]: 47%
- Population Hoechst High Intensity Objects (%) [11]: 4%
- Population Membrane Permeable-Phenotype (%) [11]: 20%
- Population Mitochondria Different-Phenotype (%) [11]: 26%
- Population Mitotic Cells (%) [11]: 20%
- Population Normal (%) [11]: 95%
- Population Pyknosed Nuclei (%) [11]: 15%
- Population Tubulin-Different-Phenotype (%) [11]: 14%
- Total Cell Count [11]: 199
- Population Apoptotic (%) [12]: 70%
- Population Fragmented Nuclei (%) [12]: 21%
- Population Healthy Nuclei (%) [12]: 65%
- Population Hoechst High Intensity Objects (%) [12]: 6%
- Population Membrane Permeable-Phenotype (%) [12]: 16%
- Population Mitochondria Different-Phenotype (%) [12]: 36%
- Population Mitotic Cells (%) [12]: 29%
- Population Normal (%) [12]: 93%
- Population Pyknosed Nuclei (%) [12]: 13%
- Population Tubulin-Different-Phenotype (%) [12]: 10%
- Total Cell Count [12]: 131

SMILES: CC(C)C[C@@H]1NC(=O)[C@@H](C(C)C)NC(=O)[C@@H]2CCCN2C(=O)[C@@H](CC(=O)O)NC(=O)[C@@H](Cc2c[nH]c3ccccc23)NC1=O [BQ-123] (cyclo(L[dW][dD]P[dV]))
- Population Apoptotic (%) [1]: 77%
- Population Fragmented Nuclei (%) [1]: 20%
- Population Healthy Nuclei (%) [1]: 69%
- Population Hoechst High Intensity Objects (%) [1]: 0%
- Population Membrane Permeable-Phenotype (%) [1]: 1%
- Population Mitochondria Different-Phenotype (%) [1]: 1%
- Population Mitotic Cells (%) [1]: 22%
- Population Normal (%) [1]: 99%
- Population Pyknosed Nuclei (%) [1]: 9%
- Population Tubulin-Different-Phenotype (%) [1]: 0%
- Total Cell Count [1]: 228
- Population Apoptotic (%) [2]: 83%
- Population Fragmented Nuclei (%) [2]: 19%
- Population Healthy Nuclei (%) [2]: 75%
- Population Hoechst High Intensity Objects (%) [2]: 2%
- Population Membrane Permeable-Phenotype (%) [2]: 2%
- Population Mitochondria Different-Phenotype (%) [2]: 0%
- Population Mitotic Cells (%) [2]: 16%
- Population Normal (%) [2]: 97%
- Population Pyknosed Nuclei (%) [2]: 5%
- Population Tubulin-Different-Phenotype (%) [2]: 8%
- Total Cell Count [2]: 118
- Population Apoptotic (%) [3]: 78%
- Population Fragmented Nuclei (%) [3]: 29%
- Population Healthy Nuclei (%) [3]: 65%
- Population Hoechst High Intensity Objects (%) [3]: 2%
- Population Membrane Permeable-Phenotype (%) [3]: 8%
- Population Mitochondria Different-Phenotype (%) [3]: 1%
- Population Mitotic Cells (%) [3]: 21%
- Population Normal (%) [3]: 97%
- Population Pyknosed Nuclei (%) [3]: 4%
- Population Tubulin-Different-Phenotype (%) [3]: 3%
- Total Cell Count [3]: 294
- Population Apoptotic (%) [4]: 75%
- Population Fragmented Nuclei (%) [4]: 25%
- Population Healthy Nuclei (%) [4]: 70%
- Population Membrane Permeable-Phenotype (%) [4]: 7%
- Population Mitochondria Different-Phenotype (%) [4]: 4%
- Population Mitotic Cells (%) [4]: 25%
- Population Tubulin-Different-Phenotype (%) [4]: 2%
- Total Cell Count [4]: 99
- Population Apoptotic (%) [5]: 69%
- Population Fragmented Nuclei (%) [5]: 16%
- Population Healthy Nuclei (%) [5]: 75%
- Population Hoechst High Intensity Objects (%) [5]: 0%
- Population Membrane Permeable-Phenotype (%) [5]: 2%
- Population Mitochondria Different-Phenotype (%) [5]: 1%
- Population Mitotic Cells (%) [5]: 30%
- Population Normal (%) [5]: 99%
- Population Pyknosed Nuclei (%) [5]: 8%
- Population Tubulin-Different-Phenotype (%) [5]: 1%
- Total Cell Count [5]: 279
- Population Apoptotic (%) [6]: 85%
- Population Fragmented Nuclei (%) [6]: 11%
- Population Healthy Nuclei (%) [6]: 77%
- Population Membrane Permeable-Phenotype (%) [6]: 6%
- Population Mitochondria Different-Phenotype (%) [6]: 0%
- Population Mitotic Cells (%) [6]: 14%
- Population Pyknosed Nuclei (%) [6]: 10%
- Population Tubulin-Different-Phenotype (%) [6]: 3%
- Total Cell Count [6]: 137
- Population Apoptotic (%) [7]: 92%
- Population Fragmented Nuclei (%) [7]: 24%
- Population Healthy Nuclei (%) [7]: 67%
- Population Hoechst High Intensity Objects (%) [7]: 2%
- Population Membrane Permeable-Phenotype (%) [7]: 8%
- Population Mitochondria Different-Phenotype (%) [7]: 2%
- Population Mitotic Cells (%) [7]: 8%
- Population Normal (%) [7]: 97%
- Population Pyknosed Nuclei (%) [7]: 7%
- Population Tubulin-Different-Phenotype (%) [7]: 4%
- Total Cell Count [7]: 338
- Population Apoptotic (%) [8]: 100%
- Population Healthy Nuclei (%) [8]: 74%
- Population Hoechst High Intensity Objects (%) [8]: 0%
- Population Membrane Permeable-Phenotype (%) [8]: 6%
- Population Mitochondria Different-Phenotype (%) [8]: 8%
- Population Mitotic Cells (%) [8]: 0%
- Population Normal (%) [8]: 99%
- Population Pyknosed Nuclei (%) [8]: 1%
- Total Cell Count [8]: 113
- Population Apoptotic (%) [9]: 77%
- Population Fragmented Nuclei (%) [9]: 14%
- Population Healthy Nuclei (%) [9]: 79%
- Population Hoechst High Intensity Objects (%) [9]: 1%
- Population Membrane Permeable-Phenotype (%) [9]: 3%
- Population Mitochondria Different-Phenotype (%) [9]: 1%
- Population Mitotic Cells (%) [9]: 22%
- Population Normal (%) [9]: 98%
- Population Pyknosed Nuclei (%) [9]: 5%
- Population Tubulin-Different-Phenotype (%) [9]: 3%
- Total Cell Count [9]: 407
- Population Apoptotic (%) [10]: 100%
- Population Fragmented Nuclei (%) [10]: 18%
- Population Healthy Nuclei (%) [10]: 70%
- Population Mitochondria Different-Phenotype (%) [10]: 3%
- Population Mitotic Cells (%) [10]: 0%
- Population Pyknosed Nuclei (%) [10]: 10%
- Population Tubulin-Different-Phenotype (%) [10]: 2%
- Total Cell Count [10]: 226
- Population Apoptotic (%) [11]: 94%
- Population Fragmented Nuclei (%) [11]: 19%
- Population Healthy Nuclei (%) [11]: 70%
- Population Hoechst High Intensity Objects (%) [11]: 1%
- Population Membrane Permeable-Phenotype (%) [11]: 5%
- Population Mitochondria Different-Phenotype (%) [11]: 2%
- Population Mitotic Cells (%) [11]: 5%
- Population Normal (%) [11]: 98%
- Population Pyknosed Nuclei (%) [11]: 9%
- Population Tubulin-Different-Phenotype (%) [11]: 3%
- Total Cell Count [11]: 435
- Population Apoptotic (%) [12]: 81%
- Population Fragmented Nuclei (%) [12]: 20%
- Population Healthy Nuclei (%) [12]: 66%
- Population Mitochondria Different-Phenotype (%) [12]: 6%
- Population Mitotic Cells (%) [12]: 18%
- Population Pyknosed Nuclei (%) [12]: 12%
- Population Tubulin-Different-Phenotype (%) [12]: 2%
- Total Cell Count [12]: 131
